Measured values taken from ChEMBL document CHEMBL5653631, “A Potent and Selective ULK1 Inhibitor Suppresses Autophagy and Sensitizes Cancer Cells to Nutrient Stress” (iScience, 2018).
Each block holds one compound with its values, some of them ahead of it.

Columns and labels:
[1] = target: RAC-beta serine/threonine-protein kinase (Homo sapiens) (UniProt P31751); test: Inhibition of human recombinant AKT2 at 500 nM related to control ULK1
[2] = target: Ephrin type-A receptor 5 (Homo sapiens) (UniProt P54756); test: Inhibition of human recombinant EphA5 at 500 nM related to control ULK1
[3] = target: Serine/threonine-protein kinase Nek6 (Homo sapiens) (UniProt Q9HC98); test: Inhibition of human recombinant NEK6 at 500 nM in presence of ATP by radiometric assay relative to control
Serine/threonine-protein kinase Nek6 (Homo sapiens), sequence (Q9HC98 whole entry): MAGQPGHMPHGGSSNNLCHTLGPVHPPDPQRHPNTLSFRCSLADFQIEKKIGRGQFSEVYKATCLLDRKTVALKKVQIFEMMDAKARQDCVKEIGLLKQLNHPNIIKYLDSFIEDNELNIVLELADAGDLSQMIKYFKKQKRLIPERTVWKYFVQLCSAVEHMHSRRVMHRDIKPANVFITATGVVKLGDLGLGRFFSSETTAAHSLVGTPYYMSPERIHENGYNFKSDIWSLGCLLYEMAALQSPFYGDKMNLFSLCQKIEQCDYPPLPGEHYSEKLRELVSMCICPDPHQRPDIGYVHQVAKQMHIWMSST

[4] = target: T1, Tyrosine-protein kinase TXK (Homo sapiens) (UniProt P42681); test: Inhibition of human recombinant TXK at 500 nM in presence of ATP by radiometric assay relative to control
T1 sequence (whole entry): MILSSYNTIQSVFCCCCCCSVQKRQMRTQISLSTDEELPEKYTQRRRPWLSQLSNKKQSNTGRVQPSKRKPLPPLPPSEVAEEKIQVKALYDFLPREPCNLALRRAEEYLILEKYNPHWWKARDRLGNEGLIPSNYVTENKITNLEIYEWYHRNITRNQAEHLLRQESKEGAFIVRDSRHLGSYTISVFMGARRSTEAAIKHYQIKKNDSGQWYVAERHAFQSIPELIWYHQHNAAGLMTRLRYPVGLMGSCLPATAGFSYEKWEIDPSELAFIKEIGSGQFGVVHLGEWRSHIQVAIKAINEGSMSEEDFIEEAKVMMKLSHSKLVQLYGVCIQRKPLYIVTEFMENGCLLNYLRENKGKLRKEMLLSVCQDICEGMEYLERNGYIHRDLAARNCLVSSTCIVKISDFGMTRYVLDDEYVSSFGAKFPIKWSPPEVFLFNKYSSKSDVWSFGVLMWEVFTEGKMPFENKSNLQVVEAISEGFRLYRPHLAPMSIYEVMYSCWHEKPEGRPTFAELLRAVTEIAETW

[5] = target: Serine/threonine-protein kinase PAK 4 (Homo sapiens) (UniProt O96013); test: Inhibition of human recombinant PAK4 at 500 nM related to control ULK1
Serine/threonine-protein kinase PAK 4 (Homo sapiens), sequence (O96013 whole entry, looked up): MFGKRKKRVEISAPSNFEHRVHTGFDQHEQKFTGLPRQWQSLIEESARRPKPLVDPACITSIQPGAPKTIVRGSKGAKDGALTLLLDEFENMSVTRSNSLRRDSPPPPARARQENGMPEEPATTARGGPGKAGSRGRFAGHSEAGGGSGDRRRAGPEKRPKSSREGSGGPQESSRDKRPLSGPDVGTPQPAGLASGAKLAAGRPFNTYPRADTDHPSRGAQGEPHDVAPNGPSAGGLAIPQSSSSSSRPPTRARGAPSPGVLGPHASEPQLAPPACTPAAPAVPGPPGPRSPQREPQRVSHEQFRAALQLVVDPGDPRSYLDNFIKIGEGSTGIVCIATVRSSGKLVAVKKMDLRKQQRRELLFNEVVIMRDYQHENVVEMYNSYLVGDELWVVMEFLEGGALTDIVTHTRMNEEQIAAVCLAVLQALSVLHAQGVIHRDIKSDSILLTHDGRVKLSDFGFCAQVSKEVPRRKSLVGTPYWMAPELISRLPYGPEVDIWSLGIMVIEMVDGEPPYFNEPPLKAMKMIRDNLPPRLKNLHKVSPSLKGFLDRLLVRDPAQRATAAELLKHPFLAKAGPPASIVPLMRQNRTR

[6] = target: Wee1-like protein kinase (Homo sapiens) (UniProt P30291); test: Inhibition of human recombinant Wee1 at 500 nM in presence of ATP by radiometric assay relative to control
[7] = target: Hepatocyte growth factor receptor (Homo sapiens) (UniProt P08581); test: Inhibition of human recombinant MET at 500 nM in presence of ATP by radiometric assay relative to control
[8] = target: Serine/threonine-protein kinase MRCK beta (Homo sapiens) (UniProt Q9Y5S2); test: Inhibition of human recombinant MRCKb at 500 nM in presence of ATP by radiometric assay relative to control
Serine/threonine-protein kinase MRCK beta (Homo sapiens), sequence (Q9Y5S2 whole entry): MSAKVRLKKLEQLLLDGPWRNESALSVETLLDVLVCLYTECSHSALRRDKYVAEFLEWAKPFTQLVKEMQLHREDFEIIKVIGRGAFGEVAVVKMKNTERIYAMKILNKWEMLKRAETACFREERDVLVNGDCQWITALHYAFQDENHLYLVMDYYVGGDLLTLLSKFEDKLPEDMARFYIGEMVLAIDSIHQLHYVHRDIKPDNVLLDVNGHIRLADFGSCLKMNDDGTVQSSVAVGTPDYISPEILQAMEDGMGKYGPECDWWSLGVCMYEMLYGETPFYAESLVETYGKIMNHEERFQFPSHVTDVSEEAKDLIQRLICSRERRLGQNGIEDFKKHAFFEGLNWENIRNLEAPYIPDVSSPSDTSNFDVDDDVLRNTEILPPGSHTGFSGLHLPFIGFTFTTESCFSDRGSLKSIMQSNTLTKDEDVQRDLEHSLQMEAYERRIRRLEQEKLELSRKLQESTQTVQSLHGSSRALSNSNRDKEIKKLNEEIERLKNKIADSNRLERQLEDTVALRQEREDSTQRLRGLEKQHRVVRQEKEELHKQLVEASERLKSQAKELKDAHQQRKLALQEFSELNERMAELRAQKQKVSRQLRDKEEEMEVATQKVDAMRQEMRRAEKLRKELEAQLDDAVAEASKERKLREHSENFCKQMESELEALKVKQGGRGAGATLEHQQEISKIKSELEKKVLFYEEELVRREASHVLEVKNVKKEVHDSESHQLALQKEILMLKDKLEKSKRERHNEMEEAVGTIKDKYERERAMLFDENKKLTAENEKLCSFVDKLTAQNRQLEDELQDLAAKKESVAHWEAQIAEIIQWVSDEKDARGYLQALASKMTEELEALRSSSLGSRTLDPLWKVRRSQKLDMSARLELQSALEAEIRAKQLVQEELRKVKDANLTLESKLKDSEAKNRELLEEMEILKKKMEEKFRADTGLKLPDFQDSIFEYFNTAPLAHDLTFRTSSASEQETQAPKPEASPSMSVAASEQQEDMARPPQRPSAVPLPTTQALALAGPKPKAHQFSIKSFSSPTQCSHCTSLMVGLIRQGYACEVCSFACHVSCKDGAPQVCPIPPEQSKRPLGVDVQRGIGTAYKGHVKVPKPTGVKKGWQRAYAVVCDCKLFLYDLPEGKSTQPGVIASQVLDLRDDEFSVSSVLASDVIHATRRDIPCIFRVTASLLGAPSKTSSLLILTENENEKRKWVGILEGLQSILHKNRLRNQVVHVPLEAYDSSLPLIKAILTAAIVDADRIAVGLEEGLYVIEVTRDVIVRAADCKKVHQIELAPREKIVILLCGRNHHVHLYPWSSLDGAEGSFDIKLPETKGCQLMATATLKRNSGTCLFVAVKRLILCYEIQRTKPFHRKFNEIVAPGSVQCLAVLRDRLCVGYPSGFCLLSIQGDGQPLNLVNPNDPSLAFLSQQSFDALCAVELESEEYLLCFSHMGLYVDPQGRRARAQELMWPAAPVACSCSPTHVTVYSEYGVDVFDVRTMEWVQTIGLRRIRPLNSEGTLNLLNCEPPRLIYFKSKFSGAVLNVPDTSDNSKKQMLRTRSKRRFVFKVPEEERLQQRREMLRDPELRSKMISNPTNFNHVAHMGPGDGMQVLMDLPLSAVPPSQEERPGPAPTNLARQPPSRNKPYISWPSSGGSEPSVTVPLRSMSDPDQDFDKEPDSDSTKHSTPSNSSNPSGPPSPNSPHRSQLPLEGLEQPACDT

[9] = target: Misshapen-like kinase 1 (Homo sapiens) (UniProt Q8N4C8); test: Inhibition of human recombinant MINK at 40 nM in presence of ATP by radiometric assay relative to control
[10] = target: Proto-oncogene tyrosine-protein kinase Src (Homo sapiens) (UniProt P12931); test: Inhibition of human recombinant SRC at 40 nM in presence of ATP by radiometric assay relative to control
[11] = target: Protein-tyrosine kinase 6 (Homo sapiens) (UniProt Q13882); test: Inhibition of human recombinant BRK at 40 nM in presence of ATP by radiometric assay relative to control
Method in brief: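 Part of a radiometric in vitro activity panel of 327 recombinant human kinases. Each kinase was tested in duplicate at one inhibitor concentration. Activity remaining was expressed as a percentage of the vehicle control, and percent inhibition was taken as 100 minus that value.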

[12] = target: Serine/threonine-protein kinase PAK 5 (Homo sapiens) (UniProt Q9P286); test: Inhibition of human recombinant PAK5 at 40 nM related to control ULK1
[13] = target: Tyrosine-protein kinase Lyn (Homo sapiens) (UniProt P07948); test: Inhibition of human recombinant LYN at 40 nM in presence of ATP by radiometric assay relative to control
[14] = target: Non-receptor tyrosine-protein kinase TYK2 (Homo sapiens) (UniProt P29597); test: Inhibition of human recombinant TYK2 at 40 nM related to control ULK1
Non-receptor tyrosine-protein kinase TYK2 (Homo sapiens), sequence (P29597 whole entry): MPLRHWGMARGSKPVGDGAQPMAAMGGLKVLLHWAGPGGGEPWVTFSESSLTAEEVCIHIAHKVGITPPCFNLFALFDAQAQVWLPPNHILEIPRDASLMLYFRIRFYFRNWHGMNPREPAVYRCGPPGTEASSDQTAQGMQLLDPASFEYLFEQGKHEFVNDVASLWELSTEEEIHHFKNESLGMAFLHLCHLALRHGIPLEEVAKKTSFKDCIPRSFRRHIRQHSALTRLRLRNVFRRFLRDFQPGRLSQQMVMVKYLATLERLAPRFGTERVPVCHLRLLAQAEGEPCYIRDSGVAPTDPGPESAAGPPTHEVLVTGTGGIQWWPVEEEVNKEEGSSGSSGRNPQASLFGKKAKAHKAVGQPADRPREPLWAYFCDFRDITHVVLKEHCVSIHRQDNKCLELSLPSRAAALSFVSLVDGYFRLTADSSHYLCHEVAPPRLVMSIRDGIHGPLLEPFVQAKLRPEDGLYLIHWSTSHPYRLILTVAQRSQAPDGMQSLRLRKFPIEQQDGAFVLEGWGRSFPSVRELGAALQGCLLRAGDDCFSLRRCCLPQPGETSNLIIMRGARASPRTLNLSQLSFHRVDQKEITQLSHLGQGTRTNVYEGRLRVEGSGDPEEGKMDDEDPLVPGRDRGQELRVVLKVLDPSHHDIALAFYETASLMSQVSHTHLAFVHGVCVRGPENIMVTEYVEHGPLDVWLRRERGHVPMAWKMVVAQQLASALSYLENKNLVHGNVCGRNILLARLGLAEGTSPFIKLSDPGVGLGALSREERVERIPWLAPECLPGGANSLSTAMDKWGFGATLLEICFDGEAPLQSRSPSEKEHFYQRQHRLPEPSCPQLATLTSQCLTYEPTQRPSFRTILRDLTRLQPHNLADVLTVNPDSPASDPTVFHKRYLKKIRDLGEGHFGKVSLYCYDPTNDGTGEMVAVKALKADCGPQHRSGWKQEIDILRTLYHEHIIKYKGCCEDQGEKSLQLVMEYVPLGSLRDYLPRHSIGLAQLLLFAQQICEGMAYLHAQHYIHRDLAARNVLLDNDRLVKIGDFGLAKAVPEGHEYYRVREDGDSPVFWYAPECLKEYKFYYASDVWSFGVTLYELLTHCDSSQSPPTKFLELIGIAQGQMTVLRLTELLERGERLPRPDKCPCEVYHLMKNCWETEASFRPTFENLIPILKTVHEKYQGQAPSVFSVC

[15] = target: T2, Serine/threonine-protein kinase Nek3 (Homo sapiens) (UniProt P51956); test: Inhibition of human recombinant NEK3 at 15 nM related to control ULK1
T2 sequence (whole entry): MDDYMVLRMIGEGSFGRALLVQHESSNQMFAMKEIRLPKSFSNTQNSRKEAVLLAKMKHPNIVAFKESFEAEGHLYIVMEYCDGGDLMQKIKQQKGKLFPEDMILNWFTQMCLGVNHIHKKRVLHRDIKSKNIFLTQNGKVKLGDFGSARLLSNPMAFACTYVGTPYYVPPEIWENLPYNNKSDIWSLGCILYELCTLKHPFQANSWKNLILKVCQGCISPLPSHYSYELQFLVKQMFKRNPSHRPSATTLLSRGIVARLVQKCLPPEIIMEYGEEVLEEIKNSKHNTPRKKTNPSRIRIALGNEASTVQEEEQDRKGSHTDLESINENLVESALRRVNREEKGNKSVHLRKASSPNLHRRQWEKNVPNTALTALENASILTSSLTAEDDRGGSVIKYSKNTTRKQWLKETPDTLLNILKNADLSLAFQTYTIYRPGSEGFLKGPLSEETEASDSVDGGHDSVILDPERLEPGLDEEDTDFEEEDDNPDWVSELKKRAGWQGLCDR

[16] = target: 5'-AMP-activated protein kinase catalytic subunit alpha-1 (Homo sapiens) (UniProt Q13131); test: Inhibition of human recombinant AMPKa1 at 15 nM related to control ULK1
Method in brief: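 Panel of 327 recombinant human kinases, each assayed in vitro by radiometric activity assay in duplicate at a single inhibitor concentration per compound, chosen with reference to its ULK1 inhibition. Activity remaining was expressed as percent of vehicle control, and percent inhibition was calculated as 100 minus percent activity remaining.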

[17] = target: Cyclin-dependent kinase 1 (Homo sapiens) (UniProt P06493); test: Inhibition of human recombinant CDC2 at 15 nM in presence of ATP by radiometric assay relative to control
Cyclin-dependent kinase 1 (Homo sapiens), sequence (P06493 whole entry, looked up): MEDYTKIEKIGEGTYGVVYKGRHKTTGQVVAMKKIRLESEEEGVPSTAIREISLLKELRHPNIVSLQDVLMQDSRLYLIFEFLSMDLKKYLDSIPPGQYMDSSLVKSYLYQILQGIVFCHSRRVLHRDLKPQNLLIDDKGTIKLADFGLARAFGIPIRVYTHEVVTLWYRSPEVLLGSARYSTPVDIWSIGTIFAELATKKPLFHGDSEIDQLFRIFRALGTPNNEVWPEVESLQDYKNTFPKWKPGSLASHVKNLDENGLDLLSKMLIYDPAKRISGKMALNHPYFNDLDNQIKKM

[18] = target: Calcium/calmodulin-dependent protein kinase type II subunit alpha (Homo sapiens) (UniProt Q9UQM7); test: Inhibition of human recombinant CaMK2a at 15 nM in presence of ATP by radiometric assay relative to control
[19] = target: Serine/threonine-protein kinase MRCK beta (Homo sapiens) (UniProt Q9Y5S2); test: Inhibition of human recombinant MRCKb at 15 nM related to control ULK1
[20] = target: Tyrosine-protein kinase HCK (Homo sapiens) (UniProt P08631); test: Inhibition of human recombinant HCK at 15 nM in presence of ATP by radiometric assay relative to control
[21] = target: Maternal embryonic leucine zipper kinase (Homo sapiens) (UniProt Q14680); test: Inhibition of human recombinant MELK at 15 nM in presence of ATP by radiometric assay relative to control
[22] = target: Tyrosine-protein kinase Tec (Homo sapiens) (UniProt P42680); test: Inhibition of human recombinant TEC at 15 nM related to control ULK1
Tyrosine-protein kinase Tec (Homo sapiens), sequence (P42680 whole entry, looked up): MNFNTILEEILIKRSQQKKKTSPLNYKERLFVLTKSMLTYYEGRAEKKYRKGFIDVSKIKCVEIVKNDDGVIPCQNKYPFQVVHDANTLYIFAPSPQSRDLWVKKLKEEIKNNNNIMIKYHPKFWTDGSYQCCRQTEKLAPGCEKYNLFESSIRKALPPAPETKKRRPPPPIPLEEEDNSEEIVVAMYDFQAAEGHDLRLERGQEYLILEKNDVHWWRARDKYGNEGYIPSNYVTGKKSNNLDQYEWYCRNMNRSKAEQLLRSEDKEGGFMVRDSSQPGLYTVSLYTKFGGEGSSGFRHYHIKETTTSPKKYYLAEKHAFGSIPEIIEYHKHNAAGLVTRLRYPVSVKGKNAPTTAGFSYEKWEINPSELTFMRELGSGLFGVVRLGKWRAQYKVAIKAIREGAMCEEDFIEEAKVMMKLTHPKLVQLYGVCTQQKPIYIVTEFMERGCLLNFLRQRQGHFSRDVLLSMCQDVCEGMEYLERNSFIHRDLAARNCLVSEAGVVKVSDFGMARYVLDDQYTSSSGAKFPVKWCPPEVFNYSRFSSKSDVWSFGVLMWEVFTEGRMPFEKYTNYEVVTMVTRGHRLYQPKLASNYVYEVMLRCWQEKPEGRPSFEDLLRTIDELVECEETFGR

- fold change (FC) [1]: 0.09
- fold change (FC) [2]: 0.26
- inhibition [3]: 0%
- inhibition [4]: 17%
- fold change (FC) [5]: 0.55
- inhibition [6]: 16%
- inhibition [7]: 32%
- inhibition [8]: 0%
Compound: CNC(=O)c1ccccc1Oc1nc(Nc2cc(OC)c(OC)c(OC)c2)ncc1Br

- inhibition [9]: 7%
- inhibition [10]: 2%
- inhibition [11]: 0%
- fold change (FC) [12]: 0
- inhibition [13]: 18%
- fold change (FC) [14]: 0.01
Compound: O=C(N[C@@H](C1CC1)C(F)(F)F)c1cc(-c2cnn3cc(-c4ccc(F)cc4)cnc23)cs1

- fold change (FC) [15]: 0.01
- fold change (FC) [16]: 0.66
- inhibition [17]: 24%
- inhibition [18]: 41%
- fold change (FC) [19]: 0.07
- inhibition [20]: 26%
- inhibition [21]: 67%
- fold change (FC) [22]: 0
Compound: CC(C)[C@H](NC(=O)c1cc(-c2cnn3cc(-c4ccc(OCCN5CCCCC5)cc4)cnc23)cs1)C(F)(F)F
